Key:
[1] = Metabolic stability in human liver microsomes assessed as parent compound decline at 10 uM incubated for 60 mins in absence of NADPH by HPLC analysis; assay type: ADME, Microsome; conditions: read-out: Drug degradation
Summary of the method: (§1)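 Compound (10 µM) was incubated 0 or 60 min at 37 °C with pooled HLMs (1 mg/mL), with or without 1 mM NADPH, or in buffer only (0.1 M KH2PO4 pH 7.4). Reactions were stopped with ice-cold acetonitrile. Remaining parent was measured by HPLC-fluorescence relative to 0 min; mean ± SD, n = 3.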

[2] = target: Tubulin (Bos taurus) (UniProt Q6B856+Q862L2+Q862F3); assay: Inhibition of [3H]colchicine binding to bovine brain tubulin at 5 uM relative to control
Summary of the method: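 Bovine brain tubulin at 1 µM was incubated with 5 µM [3H]colchicine and the test compound at 5 µM. Inhibition of colchicine binding was measured relative to a control.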

[3] = system: HL-60; assay: Growth inhibition of human HL60 cells incubated for 72 hrs by MTT assay; assay type: functional; conditions: HL-60, 72 h
Summary of the method: (§2)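 Leukemia lines were grown in RPMI-1640; the CEM^Vbl-100 medium also contained 100 ng/mL vinblastine. Cells were seeded at 8 × 10³ per well and left 18 h at 37 °C, 5% CO2. Medium was then replaced with fresh medium holding graded compound concentrations (DMSO stocks), in triplicate, for 72 h. Viability was read by MTT, and GI50 = concentration inhibiting proliferation 50%.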

[4] = system: Jurkat; assay: Growth inhibition of human Jurkat cells incubated for 72 hrs by MTT assay; assay type: functional; summary of the method: as §2
[5] = system: MCF7; assay: Growth inhibition of human MCF7 cells incubated for 72 hrs by MTT assay; assay type: functional; conditions: MCF7, 72 h
[6] = system: MDA-MB-468; assay: Growth inhibition of human MDA-MB-468 cells incubated for 72 hrs by MTT assay; assay type: functional; conditions: MDA-MB-468, 72 h
[7] = system: HeLa; assay: Growth inhibition of human HeLa cells incubated for 72 hrs by MTT assay; assay type: functional
[8] = system: MDA-MB-231; assay: Growth inhibition of human MDA-MB-231 cells incubated for 72 hrs by MTT assay; assay type: functional; conditions: MDA-MB-231, 72 h
[9] = Metabolic stability in human liver microsomes assessed as parent compound decline at 10 uM incubated for 60 mins in presence of NADPH by HPLC analysis; assay type: ADME, Microsome; conditions: read-out: Drug degradation; summary of the method: as §1
[10] = Growth inhibition of human DND41 cells incubated for 72 hrs by MTT assay; assay type: functional; conditions: DND41, 72 h; summary of the method: as §2
[11] = system: RS4-11; assay: Growth inhibition of human RS4:11 cells incubated for 72 hrs by MTT assay; assay type: functional; conditions: RS4-11, 72 h; summary of the method: as §2
[12] = system: HT-29; assay: Growth inhibition of human HT-29 cells incubated for 72 hrs by MTT assay; assay type: functional; conditions: HT-29, 72 h
[13] = system: A2058; assay: Growth inhibition of human A2058 cells incubated for 72 hrs by MTT assay; assay type: functional; conditions: A2058, 72 h
[14] = target: Tubulin (Bos taurus, UniProt Q6B856+Q862L2+Q862F3); assay: Inhibition of bovine brain tubulin polymerization preincubated for 15 mins followed by GTP addition and measured for 20 mins by turbidimetry-based spectrophotometric method
Summary of the method: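 Bovine brain tubulin (10 µM) was preincubated with varying compound concentrations in 0.8 M monosodium glutamate, pH 6.6, for 15 min at 30 °C, then cooled to 0 °C. GTP was added to 0.4 mM final and the mix warmed to 30 °C. Turbidity was followed at 350 nm. IC50 = concentration inhibiting extent of assembly 50% after 20 min.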

[15] = system: A-375; assay: Growth inhibition of human A375 cells incubated for 72 hrs by MTT assay; assay type: functional; conditions: A-375, 72 h
[16] = Growth inhibition of human PBL cells incubated for 72 hrs by MTT assay; assay type: cell-based; conditions: PBL cells (peripheral blood lymphocytes)
Summary of the method: (§3)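 PBL from healthy donors were isolated on a Lymphoprep gradient, held overnight in RPMI-1640 with 10% FBS, and the non-adherent cells resuspended at 5 × 10^5 cells/mL. Proliferating cultures got 2.5 µg/mL PHA; resting cultures got none. Compound was added at several concentrations for 72 h and viability read by MTT. GI50 reported as mean ± SEM of three experiments.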

[17] = Stability in phosphate buffer at pH 7.4 at 10 uM incubated for 30 mins by HPLC analysis; assay type: physicochemical; conditions: pH 7.4, 0.5 h
Summary of the method: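 No microsomes or NADPH: compound (10 μM final) held in 0.1 M KH₂PO₄ pH 7.4 at 37 °C. Samples taken at 0 and 30 min, quenched with ice-cold acetonitrile, centrifuged, analysed by HPLC with fluorescence detection. Percent parent remaining relative to 0 min; mean ± SD, n = 3.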

[18] = Metabolic stability in human liver microsomes at 10 uM incubated for 30 mins in phosphate buffer at pH 7.4 by HPLC analysis; assay type: ADME, Microsome; conditions: pH 7.4, 0.5 h
Summary of the method: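 Test compound (10 μM, final) incubated at 37 °C with pooled mixed-gender HLMs (0.5 mg/mL) in 0.1 M KH₂PO₄ pH 7.4 without NADPH. Sampled at 0 and 30 min, quenched with ice-cold acetonitrile, centrifuged, supernatant analysed by HPLC with fluorescence detection (ex 344/em 493 nm). Percent remaining calculated from peak area relative to 0 min; mean ± SD, n = 3.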

[19] = Selectivity ratio of GI50 for PHA-stimulated human PBL cells to GI50 for human DND41 cells incubated for 72 hrs by MTT assay
Summary of the method: (§4)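 Leukemia cells (CEM, DND-41, Jurkat) were grown in RPMI-1640 at 8×10³ cells/well and left 18 h. Donor PBL were gradient-separated, held overnight, and non-adherent cells set at 5×10^5 cells/mL with 2.5 µg/mL PHA. Both were exposed 72 h at 37 °C to graded compound concentrations, read by MTT. The ratio is PBL GI50 over leukemia GI50.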

[20] = Selectivity ratio of GI50 for human PBL cells to GI50 for human Jurkat cells incubated for 72 hrs by MTT assay
Summary of the method: as §4, with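 “overnight in RPMI-1640/10% FBS,” for “overnight,”, “without PHA (resting).” for “with 2.5 µg/mL PHA.”, “h” for “h at 37 °C”, “graded” for “graded compound”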

[21] = Metabolic stability in human liver microsomes at 10 uM incubated for 15 mins in presence of NADPH and non-selective CYP inhibitor quercetin by HPLC analysis; assay type: ADME, Microsome; conditions: 0.25 h
Summary of the method: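 Compound (10 µM) was incubated 0 and 15 min at 37 °C with pooled HLMs and 1 mM NADPH in 0.1 M KH2PO4 pH 7.4, with or without 100 µM quercetin. Parent remaining was measured by HPLC-fluorescence relative to 0 min; mean ± SD, n = 3.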

[22] = Time-dependent metabolic stability in human liver microsomes at 10 uM incubated for 30 mins in presence of NADPH by HPLC analysis; assay type: ADME, Microsome; conditions: 0.5 h
Summary of the method: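 Pooled mixed-gender HLMs (0.5 mg/mL) plus 1 mM NADPH in 0.1 M KH₂PO₄ pH 7.4, compound 10 μM final, 37 °C. Reaction started with microsomes after 3-min equilibration. Stopped with ice-cold acetonitrile at 0, 2, 5, 15, 30 min, then HPLC-fluorescence of supernatant. Percent remaining vs 0 min (mean ± SD, n = 3). Half-life = 0.693/k from linear regression of Ln % remaining vs time.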

[23] = Growth inhibition of PHA-stimulated human PBL cells incubated for 72 hrs by MTT assay; assay type: cell-based; conditions: PHA-stimulated PBL cells (peripheral blood lymphocytes); summary of the method: as §3
[24] = Metabolic stability in human liver microsomes assessed as half life at 10 uM incubated for 30 mins in presence of NADPH by HPLC analysis; assay type: ADME, Microsome
Summary of the method: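 Compound (10 µM) was incubated at 37 °C with 0.5 mg/mL pooled HLMs and 1 mM NADPH in 0.1 M KH2PO4 pH 7.4, sampled at 0, 2, 5, 15 and 30 min. Controls without NADPH, or buffer only, ran 0 and 30 min. Parent was quantified by HPLC-fluorescence as % of the 0 min level, n = 3. t1/2 = 0.693/k, with k from regression of ln % remaining versus time.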

[25] = Selectivity ratio of GI50 for human PBL cells to GI50 for human DND41 cells incubated for 72 hrs by MTT assay
Summary of the method: as §4, with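 “overnight in RPMI-1640/10% FBS,” for “overnight,”, “without PHA (resting).” for “with 2.5 µg/mL PHA.”, “h” for “h at 37 °C”, “graded” for “graded compound”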

[26] = Selectivity ratio of GI50 for human PBL cells to GI50 for human CEM cells incubated for 72 hrs by MTT assay; assay type: functional
Summary of the method: as §4, with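 “overnight in RPMI-1640/10% FBS,” for “overnight,”, “without PHA (resting).” for “with 2.5 µg/mL PHA.”, “h” for “h at 37 °C”, “graded” for “graded compound”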

[27] = Selectivity ratio of GI50 for PHA-stimulated human PBL cells to GI50 for human Jurkat cells incubated for 72 hrs by MTT assay; summary of the method: as §4
[28] = system: CCRF-CEM; assay: Growth inhibition of human CEM cells incubated for 72 hrs by MTT assay; assay type: functional; summary of the method: as §2
[29] = Selectivity ratio of GI50 for PHA-stimulated human PBL cells to GI50 for human CEM cells incubated for 72 hrs by MTT assay; summary of the method: as §4
[30] = Growth inhibition of multidrug-resistant human CEM/VBL100 cells incubated for 72 hrs by MTT assay; assay type: functional; conditions: CEM/VBL100, 72 h; summary of the method: as §2

| SMILES | metabolised at 1 h, 10 µM [1] [%] | inhibition [2] [%] | GI50 [3] [nM] | GI50 [4] [nM] | GI50 [5] [nM] | GI50 [6] [nM] | GI50 [7] [nM] | GI50 [8] [nM] | metabolised at 1 h, 10 µM [9] [%] | GI50 [10] [nM] | GI50 [11] [nM] | GI50 [12] [nM] | GI50 [13] [nM] | IC50 [14] [µM] | GI50 [15] [nM] | GI50 at 72 h [16] [µM] | RatioGI50 [19] | RatioGI50 [20] | GI50 at 72 h [23] [µM] | RatioGI50 [25] | also measured |
| --- | --- | --- | --- | --- | --- | --- | --- | --- | --- | --- | --- | --- | --- | --- | --- | --- | --- | --- | --- | --- | --- |
| O=C(c1ccccc1F)n1ccc2c3c(=O)cc(-c4ccccc4)[nH]c3ccc21 | 20 | 34 | 276 | 53.7 | 1080 | 70 | 9.3 | 3030 | 20 | 240 | 120 | 26.6 | 322 | 1.3 | 332 |  |  |  |  |  |  |
| CCn1ccc2c3c(=O)cc(-c4cccc(F)c4)[nH]c3ccc21 |  | 83 | 0.08 | 0.11 | 52.7 | 15 | 0.7 | 69 |  | 0.13 | 0.07 | 0.9 | 3.5 | 0.78 to 0.84 | 11.4 | 31.3 | 10000 - 30000 | 10000 - 30000 | 10.8 | 10000 - 30000 | Stability [17]: Stable; Stability [18]: Stable; Stability [21]: Stable; Stability [22]: Unstable; half-life at 10 µM [24]: 11.8 min; RatioGI50 [26]: 10000 - 30000; RatioGI50 [27]: 10000 - 30000; GI50 [28]: 2.2 nM; RatioGI50 [29]: 10000 - 30000; GI50 [30]: 0.8 nM |
| O=C(c1ccccc1)n1ccc2c3c(=O)cc(-c4ccccc4)[nH]c3ccc21 | 20 |  | 2 | 16 | 0.2 |  | 0.2 |  | 20 |  | 0.3 | 0.1 |  |  |  | > 100 | 10000 - 30000 | 10000 - 30000 | 2.7 | 10000 - 30000 | RatioGI50 [26]: 10000 - 30000; RatioGI50 [27]: 10000 - 30000; GI50 [28]: 2.5 nM; RatioGI50 [29]: 10000 - 30000; GI50 [30]: 3.1 nM |
